ChEMBL document CHEMBL4265907, “Design, synthesis and pharmacological evaluation of N4,N6-disubstituted pyrimidine-4,6-diamine derivatives as potent EGFR inhibitors in non-small cell lung cancer” (Eur J Med Chem, 2018)
Calls of active or inactive are those of the source. The calls are words filed in the database; no cut-off is given here.

Key:
NCI-H1975 [1] = assay: Induction of apoptosis in human NCI-H1975 cells assessed as viable cells at 250 nM after 48 hrs by Annexin V-FITC/PI staining based flow cytometry (reference value: 93.7%); type: functional; conditions: NCI-H1975, 48 h, read-out: Activity
A-431 [2] = assay: Induction of apoptosis in human A431 cells assessed as viable cells at 1000 nM after 48 hrs by Annexin V-FITC/PI staining based flow cytometry (reference value: 90.3%); type: functional; conditions: A-431, 48 h, read-out: Activity
[3] = Half life in Sprague-Dawley rat at 30 mg/kg, po by UPLC-MS/MS analysis; type: ADME, organism-based; conditions: in vivo
In short: (§1)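 Four female and four male Sprague-Dawley rats, 200-220 g, fasted 12 h, then given a single oral dose of 30 mg/kg as a 0.5% CMC-Na suspension. Blood sampled at 0.083, 0.25, 0.5, 1, 2, 4, 8 and 24 h, plasma separated by centrifugation at 4000 r/min for 10 min, and analysed by UPLC–MS/MS. Parameters reported as mean ± SD, n=6.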

[4] = target: T1, Epidermal growth factor receptor (Homo sapiens, UniProt P00533); assay: Inhibition of EGFR in human A431 cells assessed as decrease in EGF-induced AKT phosphorylation by Western blot method; type: cell-based
In short: (§2)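 Cell lysates prepared in protein lysis buffer and cleared at 12,000 g for 10 min at 4 °C. 50 μg protein per lane was run on a gel, transferred to PVDF and immunoblotted, with GAPDH as the loading control.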

HCC827 [5] = assay: Induction of apoptosis in human HCC827 cells assessed as early apoptotic cells at 250 nM after 48 hrs by Annexin V-FITC/PI staining based flow cytometry (reference value: 2.83%); type: functional
NCI-H1975 [6] = assay: Induction of apoptosis in human NCI-H1975 cells assessed as necrotic cells at 250 nM after 48 hrs by Annexin V-FITC/PI staining based flow cytometry (reference value: 2.31%); type: functional
NCI-H3255 [7] = assay: Induction of apoptosis in human H3255 cells assessed as necrotic cells at 500 nM after 48 hrs by Annexin V-FITC/PI staining based flow cytometry (reference value: 7.06%); type: functional
A-431 [8] = assay: Induction of apoptosis in human A431 cells assessed as necrotic cells at 250 nM after 48 hrs by Annexin V-FITC/PI staining based flow cytometry (reference value: 4.16%); type: functional
PC-9 = assay: Antitumor activity against human PC9 cells xenografted in BALB/C nude mouse assessed as decrease in tumor weight at 15 to 30 mg/kg, ip qd administered for 19 days measured for 23 days; type: functional, organism-based
In short: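 Six-week-old BALB/C-nu mice given 2×10^6 PC-9 cells subcutaneously in the right flank. At tumour size ~0.2-0.4 cm³, randomised, 5 mice/group. Dosed ip daily for 19 days at 15 or 30 mg/kg, vehicle DMSO:Span-80:ddH₂O = 2:1:50; vehicle-treated control group. Tumour volume = (W²×L)/2. Tumours weighed.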

[9] = AUC (0 to t) in Sprague-Dawley rat at 30 mg/kg, po by UPLC-MS/MS analysis; type: ADME, organism-based; conditions: in vivo; in short: as §1
HCC827 [10] = assay: Induction of apoptosis in human HCC827 cells assessed as late apoptotic cells at 500 nM after 48 hrs by Annexin V-FITC/PI staining based flow cytometry (reference value: 1.15%); type: functional
[11] = target: T1, Epidermal growth factor receptor; assay: Inhibition of EGFR in human HCC827 cells assessed as decrease in EGF-induced ERK1/2 phosphorylation by Western blot method; type: cell-based; in short: as §2
NCI-H3255 [12] = assay: Induction of apoptosis in human H3255 cells assessed as late apoptotic cells at 1000 nM after 48 hrs by Annexin V-FITC/PI staining based flow cytometry (reference value: 1.77%); type: functional
[13] = target: T1, Epidermal growth factor receptor; assay: Inhibition of EGF-induced EGFR autophosphorylation at Y1068 residues in human HCC827 cells by Western blot method; type: cell-based; in short: as §2
A-431 [14] = assay: Induction of apoptosis in human A431 cells assessed as late apoptotic cells at 500 nM after 48 hrs by Annexin V-FITC/PI staining based flow cytometry (reference value: 2.11%); type: functional
NCI-H3255 [15] = assay: Induction of apoptosis in human H3255 cells assessed as early apoptotic cells at 250 nM after 48 hrs by Annexin V-FITC/PI staining based flow cytometry (reference value: 3.22%); type: functional
HCC827 [16] = assay: Induction of apoptosis in human HCC827 cells assessed as viable cells at 500 nM after 48 hrs by Annexin V-FITC/PI staining based flow cytometry (reference value: 94.6%); type: functional; conditions: HCC827, 48 h, read-out: Activity
Mus musculus [17] = assay: In vivo inhibition of ERK1/2 phosphorylation in tumor of BALB/C nude mouse xenografted with human PC9 cells at 15 to 30 mg/kg, ip qd administered for 19 days by immunoblot method; type: functional, organism-based
NCI-H3255 [18] = assay: Induction of apoptosis in human H3255 cells assessed as viable cells at 250 nM after 48 hrs by Annexin V-FITC/PI staining based flow cytometry (reference value: 87.9%); type: functional; conditions: NCI-H3255, 48 h, read-out: Activity
Rattus norvegicus = assay: Volume of distribution in Sprague-Dawley rat at 30 mg/kg, po by UPLC-MS/MS analysis; type: ADME, organism-based; conditions: in vivo
In short: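 Sprague-Dawley rats (four female, four male; 200-220 g) were fasted 12 h and given a single oral 30 mg/kg dose as a 0.5% CMC-Na suspension. Blood was drawn at 0.083, 0.25, 0.5, 1, 2, 4, 8 and 24 h and centrifuged at 4000 r/min for 10 min. Samples were quantified by UPLC–MS/MS; parameters are reported for n=6.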

NCI-H1975 [19] = assay: Induction of apoptosis in human NCI-H1975 cells assessed as late apoptotic cells at 250 nM after 48 hrs by Annexin V-FITC/PI staining based flow cytometry (reference value: 1.91%); type: functional
NCI-H1975 [20] = assay: Induction of apoptosis in human NCI-H1975 cells assessed as early apoptotic cells at 1000 nM after 48 hrs by Annexin V-FITC/PI staining based flow cytometry (reference value: 2.07%); type: functional
NCI-H3255 [21] = assay: Induction of apoptosis in human H3255 cells assessed as late apoptotic cells at 500 nM after 48 hrs by Annexin V-FITC/PI staining based flow cytometry (reference value: 1.77%); type: functional
NCI-H1975 [22] = assay: Induction of apoptosis in human NCI-H1975 cells assessed as late apoptotic cells after 48 hrs by Annexin V-FITC/PI staining based flow cytometry; type: functional, cell-based
Mus musculus [23] = assay: In vivo inhibition of EGFR phosphorylation in tumor of BALB/C nude mouse xenografted with human PC9 cells at 15 to 30 mg/kg, ip qd administered for 19 days by immunohistochemical analysis; type: functional, organism-based
NCI-H3255 [24] = assay: Induction of apoptosis in human H3255 cells assessed as early apoptotic cells at 500 nM after 48 hrs by Annexin V-FITC/PI staining based flow cytometry (reference value: 3.22%); type: functional
NCI-H1975 [25] = assay: Induction of apoptosis in human NCI-H1975 cells assessed as viable cells at 500 nM after 48 hrs by Annexin V-FITC/PI staining based flow cytometry (reference value: 93.7%); type: functional; conditions: NCI-H1975, 48 h, read-out: Activity
[26] = target: T1, Epidermal growth factor receptor; assay: Inhibition of EGF-induced EGFR autophosphorylation at Y1068 residues in human H3255 cells by Western blot method; type: cell-based; in short: as §2

T1 sequence (P00533 whole entry): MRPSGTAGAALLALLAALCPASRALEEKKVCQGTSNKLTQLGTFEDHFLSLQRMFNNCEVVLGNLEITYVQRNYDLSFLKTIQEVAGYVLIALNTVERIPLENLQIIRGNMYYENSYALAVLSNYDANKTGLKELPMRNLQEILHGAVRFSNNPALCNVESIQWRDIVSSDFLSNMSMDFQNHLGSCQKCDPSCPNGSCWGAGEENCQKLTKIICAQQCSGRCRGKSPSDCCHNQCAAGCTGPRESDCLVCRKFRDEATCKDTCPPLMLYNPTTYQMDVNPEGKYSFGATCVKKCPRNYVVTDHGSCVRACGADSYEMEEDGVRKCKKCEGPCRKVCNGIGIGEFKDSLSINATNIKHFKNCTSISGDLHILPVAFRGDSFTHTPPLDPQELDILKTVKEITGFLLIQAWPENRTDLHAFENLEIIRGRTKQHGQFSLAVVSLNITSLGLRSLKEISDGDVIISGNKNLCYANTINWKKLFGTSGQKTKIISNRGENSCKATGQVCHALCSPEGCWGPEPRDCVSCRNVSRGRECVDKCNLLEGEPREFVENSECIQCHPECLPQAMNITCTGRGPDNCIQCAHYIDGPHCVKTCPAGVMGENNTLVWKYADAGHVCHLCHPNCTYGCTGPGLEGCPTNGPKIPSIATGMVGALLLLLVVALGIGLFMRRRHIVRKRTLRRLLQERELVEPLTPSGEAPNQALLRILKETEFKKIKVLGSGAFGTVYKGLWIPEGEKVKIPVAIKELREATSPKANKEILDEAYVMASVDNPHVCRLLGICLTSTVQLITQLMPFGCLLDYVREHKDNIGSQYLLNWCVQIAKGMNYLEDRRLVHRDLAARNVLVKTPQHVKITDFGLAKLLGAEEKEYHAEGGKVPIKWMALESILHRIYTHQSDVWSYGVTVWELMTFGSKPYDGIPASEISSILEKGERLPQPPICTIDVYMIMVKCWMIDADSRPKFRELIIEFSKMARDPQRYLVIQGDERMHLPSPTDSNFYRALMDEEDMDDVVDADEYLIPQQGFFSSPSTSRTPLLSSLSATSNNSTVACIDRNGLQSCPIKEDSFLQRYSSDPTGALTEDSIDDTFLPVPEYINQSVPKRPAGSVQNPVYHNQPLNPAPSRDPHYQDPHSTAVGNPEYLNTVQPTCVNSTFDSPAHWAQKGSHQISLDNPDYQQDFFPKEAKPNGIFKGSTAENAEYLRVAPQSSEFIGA

## COc1cccc(Nc2cc(Nc3cc(OC)ccc3OC)ncn2)c1
NCI-H1975 [1]
  viability at 0.25 µM: 56.1%
A-431 [2]
  viability at 1 µM: 65.3%
[3]
  half-life: 4.17 h
[4]
  inhibition: Dose-dependent effect
HCC827 [5]
  Activity: 15.5%
NCI-H1975 [6]
  Activity: 7.95%
NCI-H3255 [7]
  Activity: 4.88%
A-431 [8]
  Activity: 3.41%
PC-9
  Activity: Active
[9]
  AUC(0-t): 5700 ng·h/mL
HCC827 [10]
  Activity: 7.72%
[11]
  inhibition: Dose-dependent effect
NCI-H3255 [12]
  Activity: 10.6%
[13]
  inhibition: Dose-dependent effect
A-431 [14]
  Activity: 8.57%
NCI-H3255 [15]
  Activity: 13.3%
HCC827 [16]
  viability at 0.5 µM: 61.8%
Mus musculus [17]
  inhibition: Active
NCI-H3255 [18]
  viability at 0.25 µM: 79.2%
Rattus norvegicus
  Vd: 0.03 L/kg
NCI-H1975 [19]
  Activity: 13.5%
NCI-H1975 [20]
  Activity: 27.8%
NCI-H3255 [21]
  Activity: 5.35%
NCI-H1975 [22]
  Activity: Dose-dependent effect
Mus musculus [23]
  inhibition: Active
NCI-H3255 [24]
  Activity: 11.5%
NCI-H1975 [25]
  viability at 0.5 µM: 52.5%
[26]
  inhibition: Dose-dependent effect
